Screening results deposited in PubChem BioAssay by several laboratories.
PTK2B oligo ant = antagonists of Pyk2 self-association, primary screen, Q293 cells, FERM NanoBiT luminescence, HTS; Protein-tyrosine kinase 2-beta (Homo sapiens), Q14289; z-score (the deposit names both 25 µM and 10 µM); 99,000 tested, 0.83% active; active compounds read low;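 active = Z-score of -3 or lower, scaled per plate to the spread of control and sample wells; inactive = z-score above -3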;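 note: negative z-score means lost luminescence so less FERM oligomerization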
E coli WT exp = growth inhibitors of wild-type E. coli, primary screen, strain BW25113, expanded library, OD600; OD600 absorbance; growth inhibition, % at 100 µM; 98,000 tested, 0.15% active;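 active = growth inhibition above about 50% at one test dose, limit read from the data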;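 note: growth measured after 20 h incubation at 37 °C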
PostGolgi yeast = phenotypic screen on post-Golgi transport, primary screen; post-Golgi transport phenotypic cell assay; 98,000 tested, 0.9% active; AID 739, 2007; inhibition, % at 10 µM;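 note: yeast cells grown in 1536-well plates; yeast grown about 18 h at 30C before absorbance read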
PostGolgi ctrl = growth inhibition of yeast control strain, primary screen, counter-screen for post-Golgi transport modulator project; inhibition, % at 10 µM; 98,000 tested, 5% active; efflux-deficient yeast background strain, growth absorbance A615, 16 h; AID 738, 2007
Cav3 T inh = Cav3.2 calcium influx blockers – cell-based, Fluo-4 calcium fluorescence, FDSS, MLSMR library, primary screen. Cav3.2-expressing cells; active compounds read low. B-score at 10 µM. 100,000 tested, 4% active. AID 449739, 2010;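 active = single-dose well whose peak fluorescence ratio is a statistical outlier from its plate by either plate-standardised score or position-corrected B-score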
Ecoli tolC = growth inhibitors of E. coli tolC mutant, primary screen, strain BW25113 ΔtolC::kan, 384-well. OD615. growth inhibition, % at 10 µM (by protocol). 65,000 tested, 2.2% active. AID 573, 2007;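 active = growth inhibition at or above a cutoff equal to the mean over every tested compound plus 3 SD, cut at about 60% in these data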;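 note: growth measured after 20 h incubation at 37 °C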
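Test system: E. coli BW25113 ΔtolC::kan bacteria; incubation: 37 °C, 20 h exposure; medium: LB broth supplemented with 50 µg/mL kanamycin; read-out basis: percent growth inhibition; signal: A615 absorbance measurement; compound: 10 µM final, single dose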
* hit, by the source's call; · = not tested or not shown. A selection: hits, their analogues and other compounds. The true share with any hit is near 8.7%. Cut-off read from the data, not from the text of the source, unless noted: active = inhibition above about 30%; inactive = the rest.

SMILES	PTK2B oligo ant	E coli WT exp	PostGolgi yeast	PostGolgi ctrl	Cav3 T inh	Ecoli tolC
Cc1cc(C)n(-c2nnc(C)n2/N=C/c2ccccc2OCc2ccccc2Cl)n1	-0.99	10	-5	25	-5.6*	23
O=C(c1cccs1)N(CC1CCCO1)c1nc(-c2ccccc2)cs1 (configuration not stated)	-1.9	-22	0	12	-0.82	34
CCCn1c(CNc2ccc(Br)cc2)nc2ccccc21	·	-3	-4	71*	-5.3*	100*
CC(C)(C)n1nnnc1C(c1cccc(C#N)c1)N1CCC(Cc2ccccc2)CC1 (configuration not stated)	-0.51	-13	-4	43*	-4.8*	26
O=C(CN(Cc1ccccc1)S(=O)(=O)c1ccccc1)N/N=C/c1ccccc1[N+](=O)[O-]	-0.22	-12	-2	18	-1.9	·
O=C(Cc1ccccc1)Nc1cc(C(=O)c2ccccc2)ccc1N1CCOCC1	-1	-22	2	11	-1.8	·
CC(=O)c1c(C(C)=O)c(C)n(-c2nc(-c3ccc(Br)cc3)c(C)s2)c1C	0.26	-8	-9	56*	·	·
NC(=O)CC[C@@H]1NC(=O)[C@@H]2CCCN2C(=O)c2cc([N+](=O)[O-])cc(I)c2NCCCC[C@@H](C(=O)NC(CC(=O)O)C(N)=O)NC1=O (some centres not stated)	·	·	·	·	-0.2	·
CCOc1cc(CNCCO)cc(Br)c1OCc1ccc(Cl)cc1Cl	-0.59	80*	27	90*	-0.071	·
Cc1cc(NC(=O)CN2CCN(c3ccccc3F)CC2)nc2c1c(=O)oc1ccccc12	·	·	·	·	·	-4
CCOc1ccc(-c2[nH]ncc2Oc2cccc(OC)c2)c(O)c1	-2.6	15	86*	75*	-0.9	99*
CCN1CCc2c(C#N)c(N3CCOCC3)nc(NCCO)c2C1	-0.32	-7	-6	13	-0.33	-13
CC(C)CCN1CC(C(=O)NCc2ccccc2)CC1=O (configuration not stated)	0.61	-1	10	7	-5.3*	-10
CCOC(=O)CSc1nc(NCc2ccco2)c2ccccc2n1	-0.26	11	-2	-2	0.31	12
O=c1c2cc3ccccc3n2cnn1Cc1ccccc1F	-0.93	5	7	20	-0.25	75*
Cc1cc2n(n1)C(c1c[nH]c3ccccc13)Nc1ccccc1-2 (configuration not stated)	-1.1	11	11	55*	-0.38	32
COc1cc(S(=O)(=O)N2CCN(c3ccccc3)CC2)ccc1Cl	-2.8	4	12	19	0.29	10
O=C(Nc1ncc(Cc2cccc(Cl)c2)s1)C1=NCCN1	-0.09	4	-3	2	·	·
Cc1ccc(C(=O)CSc2nnnn2C(C)C)c(C)c1	1.3	6	-3	6	-1.7	·
Cc1ccc(-n2nnnc2-c2cnc(N3CCCC3)nc2C(F)(F)F)cc1	-1.4	2	-1	27	-4.5*	·
Cc1cc2c3c(c1)C1(C(=O)N3C(C)(C)CC2C)C(C#N)=C(N)Oc2cc(O)ccc21 (configuration not stated)	2.2	0	0	17	-2.8	68*
COc1ccc(CN2CCn3ncc(C(=O)Nc4cccc(C)c4)c3C2=O)cc1	-0.84	-20	-9	-4	-5.5*	·
CCCc1cc(=O)[nH]c(SCC(=O)NC(=O)c2ccccc2)n1	-0.37	-6	10	32*	-0.25	·
Cc1cccn2c(/C=N/OCc3ccc(F)cc3)c(-c3ccc(Cl)cc3)nc12	0.27	-10	4	6	·	·
COc1ccc(OC)c(-c2cc(C(=O)N3CCc4ccccc4C3)no2)c1	-0.1	-19	-1	41*	0.73	69*
SMILES	PTK2B oligo ant	E coli WT exp	PostGolgi yeast	PostGolgi ctrl	Cav3 T inh	Ecoli tolC
Cc1c(N2C(=O)c3ccccc3C2=O)c(=O)n(-c2ccccc2)n1C	-0.42	6	6	-8	-0.57	-5
CN(Cc1ccccc1)C(NC(=O)c1ccccc1)C(Cl)(Cl)Cl (configuration not stated)	1.2	1	9	35*	-5.7*	·
CCOC(=O)C(NC(=O)CC)C(O)c1cccc([N+](=O)[O-])c1 (configuration not stated)	-0.3	2	-4	0	0.81	·
CCc1nnc(NC(=O)C2COc3ccccc3O2)s1 (configuration not stated)	0.14	-9	-5	11	-0.042	·
CCOC(=O)C1CCN(C(=O)Cc2cccs2)CC1	0.48	4	-4	36*	0.27	-9
COc1cccc(-n2nnnc2S(C)(=O)=O)c1	-1.8	33	17	30*	0.88	·
Cc1cc(NC(=O)C(C)Oc2ccc(Cl)cc2Cl)n(-c2ccccc2)n1 (configuration not stated)	-0.04	2	-4	23	-3.5*	·
CS(=O)(=O)N(CCc1ccccc1)CC(=O)Nc1ccc(OCc2ccccc2)cc1	-0.01	-9	-17	17	-4.2*	·
Clc1ccc(OCc2nn3c(-c4ccncc4)nnc3s2)cc1	-1.5	-5	5	24	·	-5
CCCCN(C(=O)Cn1nnc2ccccc21)C(C(=O)NCCOC)c1cccs1 (configuration not stated)	-0.3	·	·	·	0.55	·
Cc1ccc(NC(=O)c2ccccc2)s1	1	77*	-2	4	-0.94	55
CCN(CC)S(=O)(=O)c1cccc(NC(=O)COC(=O)c2cc(C)oc2C)c1	0.24	-7	-3	7	-6*	·
N#CCSc1ncnc2c1cnn2CCO	0.02	5	-7	3	0.36	·
COc1ccc(/C=N/NC(=O)c2ccoc2C)cc1COc1ccc(Cl)cc1	-0.37	-12	11	49*	-6.5*	·
COC(=O)C1=CNC=C(C(=O)OC)C1c1ccc(Cl)cc1	-3.8*	-11	-3	13	-1.8	22
COc1cccc(-c2nc(-c3ccc4c(c3)-c3ccccc3S4(=O)=O)c(-c3ccccc3)[nH]2)c1OC	-0.62	·	·	·	-0.0014	·
CCOC(=O)CSc1nnc(CNc2ccccc2Cl)n1-c1ccccc1	0.48	2	6	11	-3	19
COc1ccc(C(C)=O)cc1CSc1nc2cc(Cl)ccc2o1	-0.65	-14	-6	47*	-0.12	·
CC1CCCCN1Cc1nc2c(c(=O)n(C)c(=O)n2C)n1Cc1cccc2ccccc12 (configuration not stated)	·	·	·	·	·	8
O=C(COc1cccc(Oc2ccccc2)c1)Nc1ncccn1	0.18	0	-2	-4	0.12	11
O=C(CN(Cc1cccs1)C(=O)CN1C(=O)COc2ccccc21)NCc1ccco1	0.09	6	1	-1	-0.14	-7
COc1cc(OC)cc(C(C)=O)c1	0.28	-2	-6	0	0.11	-3
N=c1n(CCO)c2ccccc2n1Cc1ccccc1Cl	0.92	9	-23	3	0.79	-6
CCCCN(CC)S(=O)(=O)c1ccc(C(=O)Nc2nnc(-c3ccccc3Cl)o2)cc1	-2.7	-2	-8	6	-3	100*
